Source: ChEMBL document CHEMBL1909596, “Synthesis and evaluation of chromenyl barbiturates and thiobarbiturates as potential antitubercular agents” (Bioorg Med Chem Lett, 2011)
≈ marks a conversion by molar mass, not a printed value.

tested on: not listed separately; test: Cytotoxicity against african green monkey Vero cells after 72 hrs by celltiter-glo luminescent cell viability assay; type: cell-based; conditions: chlorocebus sabaeus
In short: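 VERO cells exposed to compounds for 72 h. Viability read from ATP content by luminescence. CC50 derived by curve fitting of dose–response curves.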

`Cc1cc(=O)oc2c(C)c3occ(C=C4C(=O)NC(=O)NC4=O)c(=O)c3cc12` showed a CC50 at 72 h of 14.3 µg/mL (≈ 37.5 µM).

tested on: not listed separately; test: Selectivity index, ratio of CC50 african green monkey Vero cells to IC90 for Mycobacterium tuberculosis H37Rv ATCC 27294; type: toxicity, cell-based; conditions: not given
In short: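 SI calculated as VERO CC50 (72 h luminescent ATP viability assay, curve-fitted) divided by the MABA MIC (90% fluorescence reduction endpoint) for H37Rv.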

`Cc1cc(=O)oc2c(C)c3occ(C=C4C(=O)NC(=O)NC4=O)c(=O)c3cc12` gave a selectivity ratio of 2.41.

tested on: Mycobacterium tuberculosis; test: Antimycobacterial activity against Mycobacterium tuberculosis H37Rv ATCC 27294 by microplate alamar blue assay; type: functional, organism-based; conditions: not given
In short: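 Strain grown in BACTEC 12B medium, broth microdilution with Alamar Blue read-out (TAACF protocol). Primary screen at 6.25 µg/mL; compounds reaching ≥90% growth inhibition retested in 10 twofold dilutions, typically from 100. MIC taken as the lowest concentration giving 90% fluorescence reduction relative to controls. Fluorescent compounds tested in BACTEC 460 radiometric system instead. Rifampin control.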

Point of comparison: `Cc1ccc(C(=O)c2oc3cc4occ(C=C5C(=O)NC(=O)NC5=O)c(=O)c4cc3c2C)cc1`, IC50 55.2 µg/mL (≈ 121 µM). Against it:
- Cc1c(C(=O)c2ccccc2)oc2cc3occ(C=C4C(=O)NC(=S)NC4=O)c(=O)c3cc12 — higher, > 100 µg/mL
- Cc1cc(=O)oc2cc3occ(C=C4C(=O)NC(=O)NC4=O)c(=O)c3cc12 — higher, > 100 µg/mL
- Cc1c(C(=O)c2ccc(-c3ccccc3)cc2)oc2cc3occ(C=C4C(=O)NC(=O)NC4=O)c(=O)c3cc12 — higher, > 100 µg/mL
- Cc1cc(=O)oc2c(C)c3occ(C=C4C(=O)NC(=O)NC4=O)c(=O)c3cc12 — 12-fold lower, 4.71 µg/mL (≈ 12.4 µM)
- COc1ccc(C(=O)c2oc3cc4occ(C=C5C(=O)NC(=S)NC5=O)c(=O)c4cc3c2C)cc1 — higher, > 100 µg/mL
- Cc1cc(=O)oc2cc3occ(C=C4C(=O)NC(=S)NC4=O)c(=O)c3cc12 — higher, > 100 µg/mL
- Cc1c(C(=O)c2ccc(Cl)cc2)oc2cc3occ(C=C4C(=O)NC(=O)NC4=O)c(=O)c3cc12 — within 1.5-fold, 65.1 µg/mL (≈ 136 µM)
- COc1ccc(C(=O)c2oc3cc4occ(C=C5C(=O)NC(=O)NC5=O)c(=O)c4cc3c2C)cc1 — higher, > 100 µg/mL
- Cc1c(C(=O)c2ccc(Br)cc2)oc2cc3occ(C=C4C(=O)NC(=O)NC4=O)c(=O)c3cc12 — within 1.5-fold, 38.5 µg/mL (≈ 73.9 µM)
- Cc1c(C(=O)c2ccc(Cl)cc2)oc2cc3occ(C=C4C(=O)NC(=S)NC4=O)c(=O)c3cc12 — within 1.5-fold, 42 µg/mL (≈ 85.3 µM)

Point of comparison: `Cc1c(C(=O)c2ccc(Cl)cc2)oc2cc3occ(C=C4C(=O)NC(=O)NC4=O)c(=O)c3cc12`, IC90 93 µg/mL (≈ 195 µM). Against it:
- Cc1c(C(=O)c2ccccc2)oc2cc3occ(C=C4C(=O)NC(=S)NC4=O)c(=O)c3cc12 — higher, > 100 µg/mL
- Cc1ccc(C(=O)c2oc3cc4occ(C=C5C(=O)NC(=O)NC5=O)c(=O)c4cc3c2C)cc1 — within 1.5-fold, 84.7 µg/mL (≈ 186 µM)
- Cc1cc(=O)oc2cc3occ(C=C4C(=O)NC(=O)NC4=O)c(=O)c3cc12 — higher, > 100 µg/mL
- Cc1c(C(=O)c2ccc(-c3ccccc3)cc2)oc2cc3occ(C=C4C(=O)NC(=O)NC4=O)c(=O)c3cc12 — higher, > 100 µg/mL
- Cc1cc(=O)oc2c(C)c3occ(C=C4C(=O)NC(=O)NC4=O)c(=O)c3cc12 — 16-fold lower, 5.9 µg/mL (≈ 15.5 µM)
- COc1ccc(C(=O)c2oc3cc4occ(C=C5C(=O)NC(=S)NC5=O)c(=O)c4cc3c2C)cc1 — higher, > 100 µg/mL
- Cc1cc(=O)oc2cc3occ(C=C4C(=O)NC(=S)NC4=O)c(=O)c3cc12 — higher, > 100 µg/mL
- COc1ccc(C(=O)c2oc3cc4occ(C=C5C(=O)NC(=O)NC5=O)c(=O)c4cc3c2C)cc1 — higher, > 100 µg/mL
- Cc1c(C(=O)c2ccc(Br)cc2)oc2cc3occ(C=C4C(=O)NC(=O)NC4=O)c(=O)c3cc12 — 1.7-fold lower, 55.4 µg/mL (≈ 106 µM)
- Cc1c(C(=O)c2ccc(Cl)cc2)oc2cc3occ(C=C4C(=O)NC(=S)NC4=O)c(=O)c3cc12 — within 1.5-fold, 63.8 µg/mL (≈ 129 µM)
- NC(=O)c1cnccn1 [PYRAZINAMIDE] — not separable, > 20 µg/mL
